Experiments:
Conditions in all cases: stereoisomer not certain
OR10H4 (Homo sapiens) = target: T1, OR10H4 (Homo sapiens) (UniProt Q8NGA5)
T1 sequence (whole entry): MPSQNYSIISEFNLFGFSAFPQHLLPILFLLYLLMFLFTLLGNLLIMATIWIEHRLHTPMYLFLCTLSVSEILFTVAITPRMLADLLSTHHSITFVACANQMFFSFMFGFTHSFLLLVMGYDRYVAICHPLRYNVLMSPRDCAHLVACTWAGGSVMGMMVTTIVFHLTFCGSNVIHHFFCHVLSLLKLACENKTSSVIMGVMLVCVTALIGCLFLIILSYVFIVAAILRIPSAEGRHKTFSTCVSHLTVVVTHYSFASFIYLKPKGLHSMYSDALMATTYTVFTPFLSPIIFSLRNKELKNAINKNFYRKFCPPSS
Procedure, shortened: (§1)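 Transient luciferase assays in mammalian cell lines were common, though methods varied by source. The values come from published papers and their supplementary material, with extra details from the original authors when needed. Responsive refers to a measured signal the original authors judged statistically different from baseline, and non-responsive (inactive) to the remainder.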

OR10H5 (Homo sapiens) = target: T2, OR10H5 (Homo sapiens) (UniProt Q8NGA6)
T2 sequence (whole entry): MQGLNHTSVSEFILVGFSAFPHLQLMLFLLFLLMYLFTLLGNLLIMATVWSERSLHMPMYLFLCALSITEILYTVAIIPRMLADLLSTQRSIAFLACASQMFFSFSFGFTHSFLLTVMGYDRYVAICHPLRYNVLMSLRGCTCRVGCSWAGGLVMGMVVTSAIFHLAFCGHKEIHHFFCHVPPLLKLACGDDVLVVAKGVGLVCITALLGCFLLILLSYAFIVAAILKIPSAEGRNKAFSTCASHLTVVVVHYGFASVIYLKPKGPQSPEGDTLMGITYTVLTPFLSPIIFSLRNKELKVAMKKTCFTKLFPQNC
Procedure, shortened: as §1

OR10J1 (Homo sapiens) = target: T3, OR10J1 (Homo sapiens) (UniProt P30954)
T3 sequence (whole entry): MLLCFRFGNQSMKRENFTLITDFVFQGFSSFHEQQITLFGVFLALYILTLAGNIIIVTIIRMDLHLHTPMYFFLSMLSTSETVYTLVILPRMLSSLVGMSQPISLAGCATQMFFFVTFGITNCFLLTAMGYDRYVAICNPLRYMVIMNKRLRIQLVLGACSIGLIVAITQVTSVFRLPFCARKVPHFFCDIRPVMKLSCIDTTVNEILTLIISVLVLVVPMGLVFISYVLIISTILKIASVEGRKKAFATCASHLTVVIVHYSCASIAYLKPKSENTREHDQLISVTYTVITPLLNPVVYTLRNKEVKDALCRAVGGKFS
Procedure, shortened: as §1

OR10J3 (Homo sapiens) = target: T4, OR10J3 (Homo sapiens) (UniProt Q5JRS4)
T4 sequence (whole entry): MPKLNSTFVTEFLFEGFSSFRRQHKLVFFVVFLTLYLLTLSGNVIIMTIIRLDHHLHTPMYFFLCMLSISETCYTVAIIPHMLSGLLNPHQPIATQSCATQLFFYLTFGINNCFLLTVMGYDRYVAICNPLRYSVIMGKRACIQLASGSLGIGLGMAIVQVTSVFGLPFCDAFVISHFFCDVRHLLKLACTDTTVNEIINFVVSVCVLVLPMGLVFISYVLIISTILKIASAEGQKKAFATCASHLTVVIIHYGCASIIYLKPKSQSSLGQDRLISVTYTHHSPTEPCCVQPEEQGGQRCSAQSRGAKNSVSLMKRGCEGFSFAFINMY
Procedure, shortened: as §1

OR10J5 (Homo sapiens) = target: T5, OR10J5 (Homo sapiens) (UniProt Q8NHC4)
T5 sequence (whole entry): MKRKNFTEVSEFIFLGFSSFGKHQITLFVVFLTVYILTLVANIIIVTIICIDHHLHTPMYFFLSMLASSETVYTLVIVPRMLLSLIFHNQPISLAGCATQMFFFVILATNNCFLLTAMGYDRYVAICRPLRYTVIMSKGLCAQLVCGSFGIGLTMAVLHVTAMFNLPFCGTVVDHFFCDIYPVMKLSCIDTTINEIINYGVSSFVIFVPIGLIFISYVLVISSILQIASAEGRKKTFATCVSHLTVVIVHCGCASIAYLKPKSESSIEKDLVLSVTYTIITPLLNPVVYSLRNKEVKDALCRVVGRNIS
Procedure, shortened: as §1

OR10K1 (Homo sapiens) = target: T6, OR10K1 (Homo sapiens) (UniProt Q8NGX5)
T6 sequence (whole entry): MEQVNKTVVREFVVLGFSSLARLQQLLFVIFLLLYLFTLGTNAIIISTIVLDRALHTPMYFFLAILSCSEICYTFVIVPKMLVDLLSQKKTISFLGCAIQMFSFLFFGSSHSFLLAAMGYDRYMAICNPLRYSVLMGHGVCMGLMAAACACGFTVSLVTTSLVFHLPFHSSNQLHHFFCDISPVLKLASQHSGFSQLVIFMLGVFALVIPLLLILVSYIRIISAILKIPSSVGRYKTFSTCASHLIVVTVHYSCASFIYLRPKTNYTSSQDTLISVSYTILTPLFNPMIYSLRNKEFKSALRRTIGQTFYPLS
Procedure, shortened: as §1

OR10K2 (Homo sapiens) = target: T7, OR10K2 (Homo sapiens) (UniProt Q6IF99)
T7 sequence (whole entry): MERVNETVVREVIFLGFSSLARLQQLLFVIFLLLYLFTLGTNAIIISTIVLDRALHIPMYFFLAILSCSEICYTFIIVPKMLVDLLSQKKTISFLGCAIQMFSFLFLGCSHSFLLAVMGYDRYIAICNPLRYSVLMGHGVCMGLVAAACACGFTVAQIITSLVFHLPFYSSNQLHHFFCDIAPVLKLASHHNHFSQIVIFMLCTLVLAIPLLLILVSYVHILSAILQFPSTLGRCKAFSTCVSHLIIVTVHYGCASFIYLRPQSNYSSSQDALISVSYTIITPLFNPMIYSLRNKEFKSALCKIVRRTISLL
Procedure, shortened: as §1

OR10P1 (Homo sapiens) = target: T8, OR10P1 (Homo sapiens) (UniProt Q8NGE3)
T8 sequence (whole entry): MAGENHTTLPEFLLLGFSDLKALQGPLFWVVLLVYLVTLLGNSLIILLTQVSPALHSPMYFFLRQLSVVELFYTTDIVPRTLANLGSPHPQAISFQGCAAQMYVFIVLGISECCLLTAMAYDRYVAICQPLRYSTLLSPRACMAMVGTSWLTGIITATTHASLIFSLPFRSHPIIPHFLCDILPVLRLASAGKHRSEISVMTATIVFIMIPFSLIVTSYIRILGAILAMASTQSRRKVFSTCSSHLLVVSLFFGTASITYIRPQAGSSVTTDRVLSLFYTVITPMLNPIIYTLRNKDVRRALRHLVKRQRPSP
Procedure, shortened: as §1

OR10Q1 (Homo sapiens) = target: T9, OR10Q1 (Homo sapiens) (UniProt Q8NGQ4)
T9 sequence (whole entry): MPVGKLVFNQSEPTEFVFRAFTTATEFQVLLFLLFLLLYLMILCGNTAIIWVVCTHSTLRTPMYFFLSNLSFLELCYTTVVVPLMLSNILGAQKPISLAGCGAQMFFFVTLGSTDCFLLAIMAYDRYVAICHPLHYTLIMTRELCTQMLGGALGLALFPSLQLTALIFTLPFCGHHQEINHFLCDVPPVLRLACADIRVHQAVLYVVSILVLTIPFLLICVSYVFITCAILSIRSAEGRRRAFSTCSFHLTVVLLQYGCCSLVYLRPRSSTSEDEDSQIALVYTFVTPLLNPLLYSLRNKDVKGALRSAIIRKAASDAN
Procedure, shortened: as §1

Measured: odorant receptor agonist call

CCCCCC(=O)C(C)C(C)=O (centres undefined)
inactive: OR10H4 (Homo sapiens) | OR10H5 (Homo sapiens) | OR10J1 (Homo sapiens) | OR10J3 (Homo sapiens) | OR10J5 (Homo sapiens) | OR10K1 (Homo sapiens) | OR10K2 (Homo sapiens) | OR10P1 (Homo sapiens) | OR10Q1 (Homo sapiens)

From the M2OR odorant receptor database
